Experimental data of several laboratories.
Lines come from different studies, so protocols differ.
Target: Serine/threonine-protein kinase Nek4 (NEK4, Homo sapiens, UniProt P51957)

test | system | conditions | quantity | value | Compound
cell-free assay, competition with immobilised ligand | – | 1 µM | remaining binding | 90.1% | CC1=C(C#N)[C@@H](c2ccc3[nH]nc(C)c3c2)C(C#N)=C(c2ccc(Cl)cc2)N1
enzyme activity, inhibitor | – | 1 µM | inhibition | 2% | CN1CC(Oc2cnc(C#N)cc2-c2ccn3nc(NC(=O)C4CC4)cc3c2)C1
cell-free assay | – | 0.5 µM | remaining signal | 90.3% | COc1cc2c(N3CCN(C(=O)Nc4ccc(OC(C)C)cc4)CC3)ncnc2cc1OCCCN1CCCCC1
enzyme activity, inhibitor | – | 0.1 µM | inhibition | -1.9% | CC/C(=N\NC(=O)NCc1cccc(O)c1)c1ccc(O)c(C)c1O
enzyme activity, inhibitor | – | 1 µM | inhibition | 2% | COc1cc2ncnc(Nc3ccc(Oc4ccccc4)c(C)c3C)c2cc1OC
enzyme activity, inhibitor | – | 1 µM | remaining activity | 84.3% | CC(C)(O)[C@H]1CC[C@H](Nc2ccc3ncc(-c4cccc(C(F)(F)F)c4)n3n2)CC1
cell-free assay | – | 0.5 µM | remaining signal | 97.7% | Clc1ccc(Nc2nnc(Cc3ccncc3)c3ccccc23)cc1
enzyme activity, inhibitor | – | 1 µM | inhibition | < 10% | CCCS(=O)(=O)Nc1ccc(F)c(C(=O)c2c[nH]c3ncc(-c4ccc(Cl)cc4)cc23)c1F
enzyme activity, inhibitor, radiometric | – | 1 µM | remaining activity | 92% | CC(C)(C)c1nc(-c2cccc(NS(=O)(=O)c3c(F)cccc3F)c2F)c(-c2ccnc(N)n2)s1
target engagement in cells, inhibitor, chemoproteomics | A-375 | 50 nM | inhibition | -31% | CCN1CCN(Cc2ccc(NC(=O)c3ccc(C)c(/C=C/c4cnc5[nH]ccc5c4OC)c3)cc2C(F)(F)F)CC1
cell-free assay, competition with immobilised ligand | – | 0.1 µM | remaining binding | 100% | COCCOc1nc(-c2ccc(Cl)nc2)nc2c1CN(C(=O)c1ncn3ccccc13)CC2
enzyme activity, inhibitor, FRET | – | 1 µM | inhibition | 8% | CN(C)C1CCN(CC#Cc2nn(C3CCCC3)c3nc(NCc4ccccc4)ncc23)C1 (stereo not drawn)
cell-free assay, competition with immobilised ligand | – | 1 µM | remaining binding | 12% | C[C@@]1(Cc2ccc(C#N)cc2)C(=O)N(c2cc(Cl)cc(Cl)c2)c2ncc(C(=O)NC3(c4nc(C5CCC5)no4)CC3)n21
enzyme activity, inhibitor | – | 5 µM | remaining activity | 90.8% | O=C(Nc1cnn(-c2csc(C(=O)NC3COC3)c2)c1)Nc1c(F)cccc1Cl
cell-free assay, competition with immobilised ligand | – | 1 µM | remaining binding | 100% | CC(=O)N1CCC(c2ccc(C(=O)NC3=NCCN3)cc2C(F)(F)F)CC1
target engagement in cells, inhibitor, chemoproteomics | – | 20 mM | inhibition | -7.4% | COc1cccc2c(NCc3ccccc3)nc(-n3c(N)nc4ccccc43)nc12
cell-free assay, competition with immobilised ligand | – | 1 µM | remaining binding | 79% | O=C(Nc1cnc(Oc2ccc(F)cc2)nc1)N1CCc2ncccc2[C@@H]1c1ccc(F)cc1
cell-free assay, inhibitor | – | 20 µM | remaining signal | 2.8% | Nc1ncnc2occ(-c3ccc(NC(=O)Nc4cc(C(F)(F)F)ccc4F)cc3)c12
